Converted amounts (≈) assume the structure as drawn. The source made the active and inactive calls. No cut-off for these calls is given here.
What was measured:
KB = experiment: Cytotoxicity against human KB cells; type: functional; details: read-out: ED50 (the source's name)
[1] = Cytotoxicity against human multidrug-resistant KBV1 cells in absence of vinblastin; type: functional; details: KB-V1, read-out: ED50 (the source's name)
Col2 = experiment: Cytotoxicity against human Col2 cells; type: functional; details: read-out: ED50 (the source's name)
[2] = Cytotoxicity against human multidrug-resistant SKVLB1 cells in presence of adriamycin; type: functional, cell-based
SW626 = experiment: Cytotoxicity against human SW626 cells; type: functional; details: read-out: ED50 (the source's name)
[3] = Cytotoxicity against human BC1 cells; type: functional; details: read-out: ED50 (the source's name)
LNCaP = experiment: Cytotoxicity against human LNCAP cells; type: functional; details: read-out: ED50 (the source's name)
SK-OV-3 = experiment: Cytotoxicity against human SKOV3 cells; type: functional, cell-based
[4] = Cytotoxicity against human multidrug-resistant KBV1 cells in presence of vinblastin; type: functional; details: KB-V1, read-out: ED50 (the source's name)
[5] = Cytotoxicity against human multidrug-resistant SKVLB1 cells; type: functional, cell-based
Lu1 = experiment: Cytotoxicity against human Lu1 cells; type: functional; details: read-out: ED50 (the source's name)
[6] = molecular target: T1, ATP-dependent translocase ABCB1 (Homo sapiens, UniProt P08183); experiment: Modulation of P-gp in human CAKI1 cells assessed as increase in DINIB-induced cytotoxicity at 1.5 to 25 ug/mL; type: cell-based; details: caki-1
T1 sequence (P08183 whole entry): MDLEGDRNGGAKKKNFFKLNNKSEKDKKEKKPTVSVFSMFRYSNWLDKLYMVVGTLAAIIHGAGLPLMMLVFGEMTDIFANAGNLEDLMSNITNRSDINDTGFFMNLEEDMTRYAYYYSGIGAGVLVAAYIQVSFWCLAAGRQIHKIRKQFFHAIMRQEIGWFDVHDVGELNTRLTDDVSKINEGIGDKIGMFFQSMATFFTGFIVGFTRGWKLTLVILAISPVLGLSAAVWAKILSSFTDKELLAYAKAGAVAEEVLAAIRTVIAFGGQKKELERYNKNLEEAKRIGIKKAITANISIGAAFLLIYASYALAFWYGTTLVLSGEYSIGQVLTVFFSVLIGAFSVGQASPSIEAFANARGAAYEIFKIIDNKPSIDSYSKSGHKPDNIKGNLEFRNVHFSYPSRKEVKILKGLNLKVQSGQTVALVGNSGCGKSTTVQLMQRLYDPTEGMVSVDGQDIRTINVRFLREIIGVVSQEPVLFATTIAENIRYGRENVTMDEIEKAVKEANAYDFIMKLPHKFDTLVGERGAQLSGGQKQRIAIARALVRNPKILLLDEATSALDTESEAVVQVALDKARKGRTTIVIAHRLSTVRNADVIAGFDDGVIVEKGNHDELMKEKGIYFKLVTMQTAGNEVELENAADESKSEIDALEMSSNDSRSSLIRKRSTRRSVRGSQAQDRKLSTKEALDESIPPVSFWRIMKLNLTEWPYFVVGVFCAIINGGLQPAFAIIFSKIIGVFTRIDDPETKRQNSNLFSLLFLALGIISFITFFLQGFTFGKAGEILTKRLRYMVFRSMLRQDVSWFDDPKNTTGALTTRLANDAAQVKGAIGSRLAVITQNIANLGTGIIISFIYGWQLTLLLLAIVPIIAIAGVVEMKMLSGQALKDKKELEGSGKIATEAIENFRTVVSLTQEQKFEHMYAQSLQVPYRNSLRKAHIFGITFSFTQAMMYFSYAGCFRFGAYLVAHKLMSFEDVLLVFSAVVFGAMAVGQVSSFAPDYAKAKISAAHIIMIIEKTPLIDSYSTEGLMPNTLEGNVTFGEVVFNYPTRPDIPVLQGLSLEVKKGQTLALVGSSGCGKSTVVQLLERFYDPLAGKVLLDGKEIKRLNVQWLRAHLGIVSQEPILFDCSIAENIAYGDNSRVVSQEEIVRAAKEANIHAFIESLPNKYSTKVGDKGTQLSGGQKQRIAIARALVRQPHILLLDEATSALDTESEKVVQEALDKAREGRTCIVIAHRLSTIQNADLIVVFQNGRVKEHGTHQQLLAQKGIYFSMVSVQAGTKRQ
Summary of the method: (§1)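 NCI tumour-panel lines of differing MDR1 expression and function (HCT-15 and UO-31 high, CAKI-1 moderate, LOX IMVI none) were exposed to the MDR-substrate cytotoxin DINIB with or without modulator. 5-Fluorouracil, a non-MDR agent, served as the negative control; verapamil and cyclosporin A were reference modulators. Modulator concentrations spanned full dose–response curves. Maximum escalation of DINIB toxicity was taken at nontoxic modulator concentrations.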

[7] = molecular target: T1, ATP-dependent translocase ABCB1; experiment: Modulation of P-gp in human HCT15 cells assessed as increase in DINIB-induced cytotoxicity at 1.5 to 25 ug/mL; type: cell-based; details: hct-15; summary of the method: as §1
LOX IMVI [8] = experiment: Increase in DINIB-induced cytotoxicity against human LOXIMVI at 1.5 to 25 ug/mL; type: functional, cell-based; summary of the method: as §1
[9] = molecular target: T1, ATP-dependent translocase ABCB1; experiment: Modulation of P-gp in human UO31 cells assessed as increase in DINIB-induced cytotoxicity at 1.5 to 25 ug/mL; type: cell-based; details: uo-31; summary of the method: as §1
[10] = molecular target: T1, ATP-dependent translocase ABCB1; experiment: Modulation of P-gp in human HCT15 cells assessed as increase in DINIB-induced cytotoxicity at 3.1 to 50 ug/mL; type: cell-based; details: hct-15
Summary of the method: (§2)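 Modulator dose ranges were chosen to give full dose–response curves and were combined with DINIB, an MDR-substrate cytotoxic agent, at nontoxic modulator concentrations. 5-Fluorouracil, a non-MDR agent, served as the negative-control drug. MDR1 expression and function: HCT-15 and UO-31 high, CAKI-1 moderate, LOX IMVI none (no MDR phenotype). The read-out was enhancement of DINIB growth inhibition.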

[11] = molecular target: T1, ATP-dependent translocase ABCB1; experiment: Modulation of P-gp in human UO31 cells assessed as increase in DINIB-induced cytotoxicity at 3.1 to 50 ug/mL; type: cell-based; details: uo-31; summary of the method: as §2
LOX IMVI [12] = experiment: Increase in DINIB-induced cytotoxicity against human LOXIMVI at 3.1 to 50 ug/mL; type: functional, cell-based; summary of the method: as §2
[13] = molecular target: T1, ATP-dependent translocase ABCB1; experiment: Modulation of P-gp in human CAKI1 cells assessed as increase in DINIB-induced cytotoxicity at 3.1 to 50 ug/mL; type: cell-based; details: caki-1; summary of the method: as §2
LOX IMVI [14] = experiment: Increase in DINIB-induced cytotoxicity against human LOXIMVI at 0.8 to 12.5 ug/mL; type: functional, cell-based; summary of the method: as §2
[15] = molecular target: T1, ATP-dependent translocase ABCB1; experiment: Modulation of P-gp in human UO31 cells assessed as increase in DINIB-induced cytotoxicity at 0.2 to 3.1 ug/mL; type: cell-based; details: uo-31; summary of the method: as §2
[16] = molecular target: T1, ATP-dependent translocase ABCB1; experiment: Modulation of P-gp in human HCT15 cells assessed as increase in DINIB-induced cytotoxicity at 0.2 to 3.1 ug/mL; type: cell-based; details: hct-15; summary of the method: as §2
LOX IMVI [17] = experiment: Increase in DINIB-induced cytotoxicity against human LOXIMVI at 0.2 to 3.1 ug/mL; type: functional, cell-based; summary of the method: as §2
[18] = molecular target: T1, ATP-dependent translocase ABCB1; experiment: Modulation of P-gp in human CAKI1 cells assessed as increase in DINIB-induced cytotoxicity at 0.2 to 3.1 ug/mL; type: cell-based; details: caki-1; summary of the method: as §2
LOX IMVI [19] = experiment: Increase in DINIB-induced cytotoxicity against human LOXIMVI at 0.2 to 12.5 ug/mL; type: functional, cell-based; summary of the method: as §2
[20] = molecular target: T1, ATP-dependent translocase ABCB1; experiment: Modulation of P-gp in human UO31 cells assessed as increase in DINIB-induced cytotoxicity at 0.2 to 12.5 ug/mL; type: cell-based; details: uo-31; summary of the method: as §2
[21] = molecular target: T1, ATP-dependent translocase ABCB1; experiment: Modulation of P-gp in human HCT15 cells assessed as increase in DINIB-induced cytotoxicity at 0.2 to 12.5 ug/mL; type: cell-based; details: hct-15; summary of the method: as §2
[22] = molecular target: T1, ATP-dependent translocase ABCB1; experiment: Modulation of P-gp in human CAKI1 cells assessed as increase in DINIB-induced cytotoxicity at 0.2 to 12.5 ug/mL; type: cell-based; details: caki-1; summary of the method: as §2

Structure (SMILES) | EC50 (KB) [µg/mL] | EC50 [1] [µg/mL] | EC50 (Col2) [µg/mL] | IC50 [2] [nM] | EC50 (SW626) [µg/mL] | EC50 [3] [µg/mL] | EC50 (LNCaP) [µg/mL] | IC50 (SK-OV-3) [nM] | EC50 [4] [µg/mL] | IC50 [5] [nM] | EC50 (Lu1) [µg/mL] | further results
COc1cc(/C=C/C(=O)O[C@H]2[C@@H](O)[C@@H]3C[C@H](OC(=O)c4cc(OC)c(OC)c(OC)c4)C[C@H]2N3C)cc(OC)c1OC [PERVILLEINE A] | > 20 | > 20 | > 20 | 650 | > 20 | > 20 | > 20 | > 10000 | 0.3 | > 10000 | > 20 | –
COc1cc(/C=C/C(=O)O[C@H]2C[C@@H]3C[C@H](OC(=O)Cc4ccccc4)C[C@H]2N3C)cc(OC)c1OC [PERVILLEINE F] | > 20 | > 20 | 4.9 (≈ 9.89 µM) | – | > 20 | > 20 | > 20 | – | 0.2 | – | > 20 | Activity [6]: Active; Activity [7]: Active; Activity (LOX IMVI [8]): inactive; Activity [9]: Active
COc1cc(C(=O)O[C@H]2C[C@H]3CC[C@@H](C2)N3C)cc(OC)c1OC | > 20 | > 20 | > 20 | – | > 20 | > 20 | > 20 | – | > 20 | – | > 20 | –
COc1cc2c(cc1OC)CN(CCc1ccc(NC(=O)c3cccc4c(=O)c5cccc(OC)c5[nH]c34)cc1)CC2 | – | – | – | 20 | – | – | – | 8100 | – | 14000 | – | –
COc1cc(/C=C/C(=O)O[C@@H]2C[C@@H]3[C@@H](OC(=O)/C=C/c4cc(OC)c(OC)c(OC)c4)[C@@H](O)[C@H](C2)N3C)cc(OC)c1OC [PERVILLEINE D] | 11 (≈ 17.9 µM) | 9 (≈ 14.7 µM) | 4.9 (≈ 7.98 µM) | – | 6.5 (≈ 10.6 µM) | 15 (≈ 24.4 µM) | 14.1 (≈ 23 µM) | – | 0.2 | – | 15.1 (≈ 24.6 µM) | Activity [10]: Active; Activity [11]: Active; Activity (LOX IMVI [12]): inactive; Activity [13]: Active
COc1ccc(CCN(C)CCCC(C#N)(c2ccc(OC)c(OC)c2)C(C)C)cc1OC (stereo unspecified) | – | – | – | – | – | – | – | – | – | – | – | Activity (LOX IMVI [14]): Active
COc1cc(/C=C/C(=O)O[C@H]2C[C@@H]3C[C@H](OC(=O)Cc4cccc(O)c4)C[C@H]2N3C)cc(OC)c1OC [PERVILLEINE E] | 14.7 (≈ 28.7 µM) | > 20 | 13.4 (≈ 26.2 µM) | – | 8.4 (≈ 16.4 µM) | > 20 | > 20 | – | 1.9 | – | > 20 | –
CN1C2C[C@@H](OC(=O)Cc3ccccc3)CC1[C@H](O)[C@@H]2O | > 20 | > 20 | > 20 | – | > 20 | > 20 | > 20 | – | > 20 | – | > 20 | –
COc1cc(/C=C/C(=O)O[C@H]2C[C@H]3C[C@H](OC(=O)/C=C/c4cc(OC)c(OC)c(OC)c4)[C@@H](C2)N3C)cc(OC)c1OC [PERVILLEINE C] | 2.2 (≈ 3.68 µM) | 9 (≈ 15.1 µM) | 4.1 (≈ 6.86 µM) | 80 | 1.4 (≈ 2.34 µM) | 2.8 (≈ 4.68 µM) | > 20 | 2800 | 0.1 | > 10000 | 2.3 (≈ 3.85 µM) | Activity [15]: Active; Activity [16]: Active; Activity (LOX IMVI [17]): inactive; Activity [18]: Active
COc1cc(/C=C/C(=O)O[C@H]2C[C@@H]3C[C@H](OC(=O)c4cc(OC)c(OC)c(OC)c4)C[C@H]2N3C)cc(OC)c1OC [PERVILLEINE B] | > 20 | 8.8 (≈ 15.4 µM) | 1.3 (≈ 2.27 µM) | 120 | 3.2 (≈ 5.6 µM) | 9.4 (≈ 16.4 µM) | 1 (≈ 1.75 µM) | 3800 | 0.1 | > 10000 | 3.1 (≈ 5.42 µM) | Activity (LOX IMVI [19]): inactive; Activity [20]: Active; Activity [21]: Active; Activity [22]: Active
COc1cccc2c1C(=O)c1c(O)c3c(c(O)c1C2=O)C[C@@](O)(C(=O)CO)C[C@@H]3O[C@H]1C[C@H](N)[C@H](O)[C@H](C)O1 [DOXORUBICIN] | – | – | – | – | – | – | – | 8 | – | 2200 | – | –
COc1cc(/C=C/C(=O)O[C@H]2[C@@H](O)[C@@H]3C[C@H](OC(=O)c4cc(OC)c(OC)c(OC)c4)C[C@H]2[N+]3(C)[O-])cc(OC)c1OC (stereo partly specified) | > 20 | > 20 | > 20 | > 10000 | > 20 | > 20 | > 20 | > 10000 | > 20 | > 10000 | > 20 | –

Reference: ChEMBL document CHEMBL1156388, “Modulation of the multidrug-resistance phenotype by new tropane alkaloid aromatic esters from Erythroxylum pervillei” (J Nat Prod, 2001)
